# Results published in PubChem BioAssay AID635 (SRMLSC, 2007).
# Hit rate of the full screen: of about 1,300 compounds, about 40 (3%) were called active. The rule behind the calls is not given here. A selection follows. Entries with a potency or affinity are not part of this list.
# Test: growth inhibition of wild-type E. coli BW25113 pool, dose response, OD615 (AID 635);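 note: growth measured after 20 h with compound at 37 °C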
# Settings: pooled mutant strains; at 100 µM (top of the series)
# In short: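 Material: Keio BW25113 knockout pool, 1,275 strains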
row,Structure (SMILES),growth inhibition
1,Cc1ccc(-n2c(C)cc(C3N=C(N)Nc4nc5ccccc5n43)c2C)c(C)c1 (stereo not given),6.51% (inactive)
2,CCCCOn1c(C)c(C(=O)OCC)c2c3nonc3ccc21,2.87% (inactive)
3,O=C(CSc1nnnn1C1CCCCC1)Nc1nc2c(s1)CCCC2,-0.43% (inactive)
4,Cn1cccc1C(=O)Nc1nc(-c2ccccn2)cs1,1.36% (inactive)
5,CCN(C(=O)c1ccc(C(C)(C)C)cc1)c1nnc(Cn2nnc3ccccc32)s1,2.41% (inactive)
6,CC1=C(C(=O)OC2CCCCCCC2)C(c2cccc(O)c2)NC(=O)N1 (stereo not given),3.15% (inactive)
7,O=C(NC12CC3CC(CC(C3)C1)C2)c1ccccc1O,8.6% (inactive)
8,O=C1OC(c2ccc(O)cc2)(c2ccc(O)cc2)c2ccccc21,0.54% (inactive)
9,CCOC(=O)c1csc(Nc2nc3ccc(F)cc3s2)n1,-0.43% (inactive)
10,CCCCn1nc(NC(=O)c2cccs2)c2cc3ccccc3nc21,-3.62% (inactive)
11,CC1CCN(S(=O)(=O)c2cccc(C(=O)NCc3cccs3)c2)CC1,0.28% (inactive)
12,N#Cc1ccc(CSc2nnc(-c3cccs3)n2-c2ccccc2)cc1,-1.14% (inactive)
13,Cc1ccc(C)c(N2CCN(C(=O)c3ccc(NS(=O)(=O)c4c(C)noc4C)cc3)CC2)c1,3.98% (inactive)
14,N#Cc1nc(COc2ccc(F)cc2)oc1N1CCN(Cc2ccccc2)CC1,-4.59% (inactive)
15,CC(=O)Nc1cccc(NC(=O)c2oc3ccccc3c2C)c1,2.78% (inactive)
16,Oc1ccccc1-c1cc(-c2ccc3c(c2)OCCO3)n[nH]1,5.21% (inactive)
17,COc1ccc(CN(C(=O)CN2C(=O)COc3ccccc32)C2CCCC2)c(OC)c1,6.95% (inactive)
18,CCOc1cc(S(=O)(=O)n2cc(-c3ccc(F)cc3)c(N)n2)cc(OCC)c1OCC,-3.17% (inactive)
19,CC(C)(C)C(=O)Cn1c(=N)n(Cc2ccccc2)c2ccccc21,1.48% (inactive)
20,CC(C)OCCCNc1ncnc2c1[nH]c1ccc(F)cc12,-0.56% (inactive)
21,O=C(c1cccs1)N(Cc1nc2sc3c(c2c(=O)[nH]1)CCCC3)C1CCCC1,-3.44% (inactive)
22,Cc1cccc(N(C)C(=O)c2cc3cc4ccc(C)cc4nc3o2)c1,-7.96% (inactive)
23,Cc1cc(=O)[nH]c(SCC(=O)Nc2nc(-c3ccccc3)cs2)n1,4.29% (inactive)
24,O=c1c2c(nc3n1CCCCC3)-c1ccccc1CC21CCCC1,-5.17% (inactive)

row,Structure (SMILES),growth inhibition
1,COc1ccccc1N1CCN(C(=O)c2cc(-c3cccc(Cl)c3)on2)CC1,-2.98% (inactive)
2,COc1ccc(NS(=O)(=O)c2ccc3oc(Nc4ccc5c(c4)OCCO5)nc3c2)cc1,-4.76% (inactive)
3,N#Cc1c(N)oc(-c2ccc3c(c2)OCO3)c1-c1ccc2c(c1)OCO2,1.41% (inactive)
4,Brc1cc(Br)c2ncnc(N3CCCCC3)c2c1,1.95% (inactive)
5,O=C(Nc1nc2n(n1)C(c1ccc(Cl)cc1)CC(c1ccc(Cl)cc1)N2)c1ccco1 (stereo not given),9.43% (inactive)
6,CCOc1ccc(-c2nc(C#N)c(N3CCCCCC3)o2)cc1,-1.95% (inactive)
7,CCOc1ccc(S(=O)(=O)Nc2cccc(Cl)c2)cc1,12.8% (inactive)
8,COc1cc(NS(=O)(=O)c2ccc(NC(=O)COc3ccccc3Cl)cc2)nc(OC)n1,-7.59% (inactive)
9,CC(C)c1nc(N2CCN(C(=O)c3ccco3)CC2)c2c3c(sc2n1)CCCC3,4.77% (inactive)
10,CC(C)CCOC(=O)c1c(N)n(CC2CCCO2)c2nc3ccccc3nc12 (stereo not given),4.63% (inactive)
11,CC(=O)c1c(O)cc(C)n(Nc2nc(C)cc(C)n2)c1=O,-5.46% (inactive)
12,Cn1c(CSc2nc3ccccc3s2)nc2ccccc21,-7.99% (inactive)
13,COc1ccc2[nH]c3c(=O)n(CCCCC(=O)NCCN4CCCC4)c(=S)[nH]c3c2c1,-2.44% (inactive)
14,Cc1ccc(CN2C(=O)NC(=O)C3(Cc4c(nc5ccccn5c4=O)N4CCCCCC43)C2=O)cc1 (stereo not given),-2% (inactive)
15,CCOC(=O)c1sc(NC(=O)CSc2n[nH]c(-c3ccccc3)n2)c(C#N)c1C,1.14% (inactive)
16,COc1cccc(-c2cc(C(=O)N3CC4(C)CC3CC(C)(C)C4)no2)c1 (stereo not given),0.09% (inactive)
17,O=S(=O)(Nc1cc(Cl)ccc1N1CCCCC1)c1cccs1,3.05% (inactive)
18,CCc1nc2sc3ccccc3c(=O)c2c(=O)n1Cc1ccco1,5.6% (inactive)
19,N=C(N)c1c(O)n(C2CCCCC2)c(=O)n(C2CCCCC2)c1=O,3.33% (inactive)
20,C=CCn1c(SCC(=O)Nc2ccc3c(c2)CCC3)nnc1-c1cccs1,-0.97% (inactive)
21,CC(C)C(C(=O)NCc1ccco1)N(C(=O)CNS(=O)(=O)c1ccc(Cl)cc1)C1CCCC1 (stereo not given),-9.91% (inactive)
22,CCOC(=O)c1cn(CC)c2cc(N3CCSCC3)c(F)cc2c1=O,3.43% (inactive)
23,Cc1ccc(CN2CCSc3ccc(C(=O)N4CCN(c5ncccn5)CC4)cc32)cc1,-4.07% (inactive)
24,CCOC(=O)c1ccc(N2C(=O)c3n[nH]c(C)c3C2c2ccc(OC)cc2OC)cc1 (stereo not given),-0.55% (inactive)

row,Structure (SMILES),growth inhibition
1,Cc1noc(NS(=O)(=O)c2ccc(NC(=O)COc3ccc(Cl)cc3Cl)cc2)c1C,2.59% (inactive)
2,c1ccc(CCN2CCN(c3ncnc4c3cnn4-c3ccccc3)CC2)cc1,6.43% (inactive)
3,c1ccc2c(c1)CCN(c1nc3cc4c(cc3s1)OCCO4)C2,0.44% (inactive)
4,N#Cc1ccc(NC(=O)Nc2ccc(Cl)cc2)cc1,12.7% (inactive)
5,O=C(NC1CCCCCCC1)c1ccccc1O,0.38% (inactive)
6,Cc1csc(SCC(=O)Nc2nc(-c3ccccc3)cs2)n1,0.45% (inactive)
7,CCOC(=O)c1cn(CC)c2cc(N3CCCCC3)c(F)cc2c1=O,-1.4% (inactive)
8,Cc1cc(NC(=O)Cn2nnc3sc4c(c3c2=O)CCC(C(C)(C)C)C4)no1 (stereo not given),-1.22% (inactive)
9,O=C(c1ccc(COc2c(F)c(F)cc(F)c2F)o1)N1CCN(c2ccc(Cl)cc2)CC1,-6.87% (inactive)
10,COC(=O)c1ccc(CSc2nc3ccccc3o2)cc1,-2.69% (inactive)
11,CN1/C(=C\C(=O)COc2ccc3c(c2)OCO3)C(C)(C)c2ccccc21,-6.25% (inactive)
12,CCn1cc(C(=O)NC2CCCCC2C)c(=O)c2ccc(C)nc21 (stereo not given),7.04% (inactive)
13,O=C(Nc1nc(-c2ccccc2)cs1)c1cccs1,-1.94% (inactive)
14,Cc1ccc(C(c2nnnn2CCc2ccccc2)N2CCSCC2)cc1 (stereo not given),-0.97% (inactive)
15,Cc1ccc2c(c1)NC(=O)C(CC(=O)NCCCN1CCN(c3cc(Cl)ccc3C)CC1)O2 (stereo not given),1.34% (inactive)
16,Cc1ccc(S(=O)(=O)NCCSc2nnnn2-c2cc(C)ccc2C)cc1,1.62% (inactive)
17,COc1ccc(Cn2c(=O)sc3ccccc32)cc1,2.87% (inactive)
18,CCCn1nnc(NC(=O)COc2ccc(C3CCCCC3)cc2)n1,6.61% (inactive)
19,O=C(c1ccc(COc2ccc3c(c2)CCC3)o1)N1CCN(c2ccccc2)CC1,-0.73% (inactive)
20,CCOC(=O)Cc1ccc(NS(=O)(=O)c2ccc(SC)cc2)cc1,0.18% (inactive)
21,COc1cccc(-c2cc(C(=O)N3CCc4ccccc4C3)no2)c1,-1.57% (inactive)
22,Cc1noc(C)c1S(=O)(=O)N(CCc1ccccc1)Cc1ccccc1,3.25% (inactive)
23,CC1CN(c2oc(COc3ccc(Cl)cc3Cl)nc2C#N)CC(C)O1 (stereo not given),-5.37% (inactive)
24,Cc1ccc(Cl)cc1NC(=O)CC(O)(C(F)(F)F)C(F)(F)F,15.3% (inactive)

row,Structure (SMILES),growth inhibition
1,Cc1ccc2nc(NC(=O)CNS(=O)(=O)c3ccc(Br)s3)sc2c1,1.78% (inactive)
2,Cc1ccc2c3c1C1(C(=O)N3C(C)(C)CC2C)C(C#N)=C(N)Oc2cc(O)ccc21 (stereo not given),4.82% (inactive)
3,CCN(CCCNC(=O)c1[nH]c(C)c(C(C)=O)c1C)c1cccc(C)c1,1.22% (inactive)
4,COc1ccc(S(=O)(=O)N(Cc2cccs2)C2CCCC2)cc1,3.24% (inactive)
5,CCOc1ccc(N(CC(=O)Nc2cccc(Cl)c2)S(=O)(=O)c2c(C)noc2C)cc1,2.36% (inactive)
6,Cc1noc(NS(=O)(=O)c2ccc(NC(=O)Nc3ccc(Cl)c(Cl)c3)cc2)c1C,7.34% (active)
7,O=C(c1ccco1)N1CCN(c2c(-c3ccccc3)c3cc(Cl)ccc3[nH]c2=O)CC1,0.97% (inactive)
8,CCOC(=O)c1cnc(-n2nc(C)cc2C)nc1NCc1ccccc1,0.66% (inactive)
9,Cc1cc(C)c(O)c(-c2cc(C(=O)Nc3ccc(S(=O)(=O)N4CCOCC4)cc3)[nH]n2)c1,3.2% (inactive)
10,CCn1nc(-c2ccccc2)nc2c(=O)n(C)c(=O)nc1-2,1.94% (inactive)
11,Cc1c(NC(=O)Nc2ccc(Cl)c(Cl)c2)c(=O)n(-c2ccccc2)n1C,1.5% (inactive)
12,CCn1cc(C(=O)Nc2nncs2)c(=O)c2cc(F)c(N3CCN(C(=O)c4ccco4)CC3)cc21,15.6% (inactive)
13,CCOC(=O)c1c(-c2ccccc2)nnn1-c1nc(OCC)nc(N2CCCCC2)n1,0.78% (inactive)
14,Cc1[nH]n2c(=O)c3c(nc2c1-c1ccc(Cl)cc1)CCC3,-1.19% (inactive)
15,O=C(CN(C(=O)CNC(=O)c1ccco1)c1ccc(Cl)c(Cl)c1)NC1CCCCC1,1.85% (inactive)
16,Cc1ccccc1OCCCN1C(=O)C(=O)c2cccc(C)c21,-1.21% (inactive)
17,CC1CCCC(C)N1C(=O)CN1C(=O)C(C)(C)Oc2ccc(C(=O)NC3CCCCC3)cc21 (stereo not given),-0.3% (inactive)
18,COC(=O)c1[nH]c2cccc(OC)c2c1NC(=O)CN1CC2(C)CC1CC(C)(C)C2 (stereo not given),1.93% (inactive)
19,Cc1cccc(Nc2nc(NCc3ccco3)nc(N3CCOCC3)n2)c1,0.54% (inactive)
20,COc1ccc2nc(NC(=O)CSc3nnnn3C3CCCCC3)sc2c1,0.18% (inactive)
21,Cc1ccc(Nc2nc(CSc3nnnn3-c3ccccc3)cs2)cc1,-12.4% (inactive)
22,Cc1ccc(C)c(SCC(=O)Nc2nnc(-c3ccccc3)o2)c1,6.77% (inactive)
23,CCCn1nnnc1NC(=O)CSc1ccc(Cl)cc1,1.76% (inactive)
